Data from ChEMBL document CHEMBL4765399, “Design, synthesis, and biological evaluation of 5-((8-methoxy-2-methylquinolin-4-yl)amino)-1H-indole-2-carbohydrazide derivatives as novel Nur77 modulators” (Eur J Med Chem, 2020).
Activity calls are given as the source filed them. No cut-off for these calls is given here.

Legend:
HepG2 [1] = experiment: Induction of endoplasmic reticulum stress in human HepG2 cells assessed as increase in TRB3 expression at 2 uM measured after 1 to 4 hrs by Western blot analysis; format: functional, cell-based; settings: time 1-4 hrs
In short: (§1)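 HepG2 exposed to 2.0 µM over a time course; Nur77, Bip, p-EIF2a, TRB3 and LC3 levels followed by Western blot of RIPA lysates.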

HepG2 [2] = experiment: Induction of apoptosis in human HepG2 cells transfected with shRNA assessed as necrotic cells at 2 uM incubated for 12 hrs by Annexin V-FITC/PI staining based flow cytometry (reference value: 0.15%); format: functional
SMMC-7721 [3] = experiment: Induction of apoptosis in human SMMC-7721 cells assessed as increase in cleaved PARP level at 0.5 to 2 uM incubated for 12 hrs by Western blot analysis; format: functional, cell-based; settings: dose 0.5-2 µM
In short: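 QGY-7703 (RPMI 1640, 10% FBS) and SMMC-7721 (DMEM) cells at 37 °C, 5% CO2, treated with graded concentrations for 12 h. RIPA lysates (40-80 µg protein) run on SDS-PAGE, transferred to nitrocellulose, immunoblotted for cleaved PARP; chemiluminescence read-out.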

HepG2 [4] = experiment: Induction of autophagy in Nur77 knockout human HepG2 cells assessed as increase in Beclin 1 expression at 2 uM measured after 6 to 12 hrs by Western blot analysis; format: functional, cell-based; settings: time 6-12 hrs
In short: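 Scrambled-control and shNur77 HepG2 given DMSO or 2.0 µM for 6 or 12 h; immunoblotting of RIPA lysates for LC3, Beclin1 and Nur77 after SDS-PAGE and nitrocellulose transfer, chemiluminescent detection.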

HepG2 [5] = experiment: Induction of apoptosis in human HepG2 cells transfected with shRNA assessed as live cells at 2 uM incubated for 12 hrs by Annexin V-FITC/PI staining based flow cytometry (reference value: 92.6%); format: functional
QGY-7703 [6] = experiment: Upregulation of Nur77 expression in human QGY-7703 cells incubated for 6 hrs by Western blot analysis; format: functional, cell-based; settings: dose 0.5-2 µM
In short: (§2)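 HepG2, QGY-7703 and SMMC-7721 cells treated with the indicated concentrations for 6 h. HepG2 also given 2.0 µM over a time course. Lysis in RIPA with protease and phosphatase inhibitors; 40-80 µg protein by SDS-PAGE, nitrocellulose transfer. Membranes blocked with 5% milk, primary antibody overnight, HRP secondary, chemiluminescence. GAPDH as loading control.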

QGY-7703 [7] = experiment: Antiproliferative activity against human QGY-7703 cells assessed as reduction in cell viability at 2 uM by MTT assay; format: functional, cell-based; settings: time 12-48 hrs, TDE = time-dependent effect
In short: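 Cells treated with 2.0 µM over a time course; viability read by MTT. HepG2, SMMC-7721 kept in DMEM, QGY-7703 in RPMI 1640, with 10% FBS at 37 °C and 5% CO2.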

SMMC-7721 [8] = experiment: Inhibition of colony formation in human SMMC-7721 cells at 2 uM incubated for 24 hrs measured after cell culturing for 15 days in normal medium by crystal violet staining based assay; format: functional; settings: time 16.0 day
In short: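 500 HepG2, QGY-7703 or SMMC-7721 cells per well allowed to attach 24 h, exposed to DMSO or 2.0 µM for 24 h, then grown 15 days in plain medium. Colonies fixed 30 min in 4% paraformaldehyde, stained 15 min with 0.1% crystal violet, photographed and counted.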

HepG2 [9] = experiment: Induction of endoplasmic reticulum stress in Nur77 […] human HepG2 cells assessed as TRB3 protein expression at 2 uM incubated for 12 hrs by Western blot analysis; format: functional, cell-based
In short: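 HepG2 and shNur77 HepG2 exposed to DMSO or 2.0 µM for 6 and 12 h; lysates immunoblotted for TRB3, Bip, CHOP and Nur77 (SDS-PAGE, nitrocellulose, overnight primary antibodies, HRP secondary, chemiluminescence).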

HepG2 [10] = experiment: Induction of endoplasmic reticulum stress in human HepG2 cells assessed as increase in PDI protein expression at 2 uM incubated for 6 hrs by confocal microsocopic analysis; format: functional, cell-based
In short: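 HepG2, or HepG2 plus shNur77 HepG2, treated with 2.0 µM for 6 h, fixed in 4% paraformaldehyde 20 min, permeabilised 0.1% Triton X-100, blocked in 5% BSA, stained with PDI antibody and imaged by confocal fluorescence microscopy.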

HepG2 [11] = experiment: Upregulation of Nur77 expression in human HepG2 cells at 2 uM measured after 1 to 6 hrs by western blot analysis; format: functional, cell-based; settings: time 1-6 hrs; in short: as §2
[12] = target: Nuclear receptor subfamily 4immunitygroup A member 1 (Homo sapiens, UniProt P22736); experiment: Binding affinity to Nur77 ligand binding domain (unknown origin) at 10 uM by surface plasmon resonance analysis; settings: filed as modulator
Sequence of Nuclear receptor subfamily 4immunitygroup A member 1 (P22736 whole entry, the tested form may be a part): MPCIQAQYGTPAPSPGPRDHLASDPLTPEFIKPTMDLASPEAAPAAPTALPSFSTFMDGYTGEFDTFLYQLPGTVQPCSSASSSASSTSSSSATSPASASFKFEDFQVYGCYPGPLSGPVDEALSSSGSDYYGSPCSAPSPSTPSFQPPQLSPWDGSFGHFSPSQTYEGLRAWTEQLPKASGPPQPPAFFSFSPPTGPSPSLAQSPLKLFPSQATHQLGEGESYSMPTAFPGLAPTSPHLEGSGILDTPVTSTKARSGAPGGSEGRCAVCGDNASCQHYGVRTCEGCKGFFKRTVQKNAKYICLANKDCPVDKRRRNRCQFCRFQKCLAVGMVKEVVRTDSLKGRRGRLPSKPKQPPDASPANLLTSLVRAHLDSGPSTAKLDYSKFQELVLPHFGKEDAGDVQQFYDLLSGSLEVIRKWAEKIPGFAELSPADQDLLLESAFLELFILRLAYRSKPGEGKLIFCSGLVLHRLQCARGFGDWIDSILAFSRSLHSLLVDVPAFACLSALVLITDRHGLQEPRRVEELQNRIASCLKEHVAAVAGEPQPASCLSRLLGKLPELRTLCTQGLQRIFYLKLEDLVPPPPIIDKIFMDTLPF
In short: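 Single-concentration SPR screen at 10.0 µM against Nur77-LBD; binding given as RU response.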

HepG2 [13] = experiment: Induction of autophagy in human HepG2 cells assessed as increase in LC3-II expression at 2 uM measured after 4 to 6 hrs by Western blot analysis; format: functional, cell-based; settings: time 4-6 hrs; in short: as §1
Mus musculus = experiment: Induction of Nur77 expression in tumor tissue of BALB/c mouse xenografted with human HepG2 cells at 10 to 20 mg/kg/day, ip administered for 15 days by western blot analysis; settings: dose 10-20 mg/kg/day, time 15.0 day
HepG2 [14] = experiment: Induction of apoptosis in human HepG2 cells assessed as increase in cleaved PARP level pretreated with nuclear export inhibitor, LMB followed by incubation with compound for 12 hrs by western blot analysis; format: functional, cell-based
HepG2 [15] = experiment: Induction of apoptosis in human HepG2 cells assessed as early apoptotic cells at 1 uM incubated for 12 hrs by Annexin V-FITC/PI staining based flow cytometry (reference value: 3.99%); format: functional
HepG2 [16] = experiment: Antitumor activity against human HepG2 cells xenografted in BALB/c mouse assessed as tumor weight at 20 mg/kg/day, ip administered for 15 days (reference value: 0.86 +/- 0.18 g); format: functional; settings: dose 10 mg/kg/day; time 15 day; in the assay text read “10 mg/kg/day” for “20 mg/kg/day”
In short: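 Subcutaneous flank xenograft of 5×10^6 HepG2 cells in 4-week-old male Balb/c nude mice. At about 100 mm³, 15 mice were randomized into three groups: vehicle, 10 or 20 mg/kg i.p. daily for 15 days. Tumor size was measured every day, and tumors were excised and weighed at the end.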

SMMC-7721 [17] = experiment: Induction of endoplasmic reticulum stress in human SMMC-7721 cells assessed as increase in CHOP protein expression incubated for 12 hrs by Western blot analysis; format: functional, cell-based; settings: dose 0.5-2 µM
In short: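 HepG2, QGY-7703 and SMMC-7721 treated with graded concentrations for 12 h. Lysed in RIPA with inhibitors; 40-80 µg protein separated by SDS-PAGE, blotted to nitrocellulose, blocked 1 h in 5% milk, primary antibodies overnight (LC3, Beclin1, Bip, CHOP, TRB3), HRP secondaries, chemiluminescence.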

Activity [12]: 91.6 RU
SMILES: COc1cccc2c(Nc3ccc4[nH]c(C(=O)N/N=C/c5ccc(SC)cc5)cc4c3)cc(C)nc12
Activity (HepG2 [1]): Active | Activity (HepG2 [2]): 0.16% | Activity (SMMC-7721 [3]): Dose-dependent effect | Activity (HepG2 [4]): Active | Activity (HepG2 [5]): 59.8% | Activity (QGY-7703 [6]): Dose-dependent effect | Activity (QGY-7703 [7]): Tde | inhibition (SMMC-7721 [8]): Active | Activity (HepG2 [9]): inactive | Activity (HepG2 [10]): Active | Activity (HepG2 [11]): Active | Activity (HepG2 [13]): Active | Activity (Mus musculus): Active | Activity (HepG2 [14]): inactive | Activity (HepG2 [15]): 18.5% | Activity (HepG2 [16]): 0.5 g | Activity (SMMC-7721 [17]): Dose-dependent effect
